The results in this text go back to ChEMBL document CHEMBL1132966, “Conformationally constrained analogues of diacylglycerol (DAG). 16. How much structural complexity is necessary for recognition and high binding affinity to protein kinase C?” (J Med Chem, 2000).

Experiment [1] has as its target T1, Protein kinase C alpha type (Homo sapiens, UniProt P17252). Nature of the experiment: Binding Affinity against protein kinase C alpha.
The target in experiment [2] is T1, Protein kinase C alpha type.
The next experiment concerns K562. Briefly: Tested for growth inhibition against Leukemia K-562 cells. As to conditions: Homo sapiens. Format: functional. The gist of the method:
(§1)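 GI50 is interpolated from the NCI cell-panel screen. It is the concentration (M) at which percentage growth is inhibited by 50% in the named line.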

For a further experiment, the system named is COLO 205. Briefly: Tested for growth inhibition against COLO 205 cells. It counts as functional. As to conditions: Homo sapiens. An outline of the steps: as §1
Experiment [3] deals with Panel NCI-60 (60 carcinoma cell lines). Nature of the experiment: Tested for growth inhibition against MG-MID(full panel of cells). It counts as functional. As to conditions: Homo sapiens. An outline of the steps: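 MG-MID is the calculated mean of the GI50 concentrations (M) across the entire NCI cell panel. Each GI50 is the interpolated concentration (M) giving 50% growth inhibition.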

Another experiment deals with C3H 10T1/2. Briefly: Tested for inhibition of EGF(epidermal growth factor) to C3H10T1/2 cells. As to conditions: Mus musculus, read-out: ED50 (the source's name). It counts as functional. The gist of the method:
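C3H10T1/2 cells were plated at 2.5×10^5/well in MEM with 10% FBS and grown 2 days at 37 °C, 5% CO2. Cells were pretreated 60 min at 37 °C with ligand in MEM/BSA/25 mM BES pH 7.2 (DMSO <0.1% final). Cells were lysed in NaOH and bound counts measured. Background was taken with 1 μg/well unlabeled EGF. Six concentrations were run in triplicate, and ID50 is the mean of three experiments.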

For the next experiment, the species on record is Homo sapiens. Briefly: Tested for growth inhibition against Breast Hs 578.T. It counts as functional. The gist of the method:
as §1

Regarding `C/C=C1/CC(CO)(COC(=O)CC(C(C)C)C(C)C)OC1=O` (centres undefined), in experiment [1], the affinity, expressed as Ki, was 164 nM.

Turning to `CCCCC/C=C1\CC(CO)(COC(=O)CC(C(C)C)C(C)C)OC1=O` (centres undefined), in experiment [1], the Ki was 5.5 nM.

Consider `CCCCCCCCCC(=O)OCC1(CO)C/C(=C/CC(C(C)C)C(C)C)C(=O)O1` (centres undefined), for which the ED50 in experiment [2] came out at 660 nM. In addition, the GI50 in the experiment with K562 was 9200 nM; in the experiment with COLO 205, 18000 nM; in experiment [3], 44000 nM; in the experiment listed under Homo sapiens, 27000 nM. Further, the Ki in experiment [1] amounted to 2.3 nM. Also, the EC50 with C3H 10T1/2 stood at 1170 nM.

As to `CC(=O)OCC1(CO)C/C(=C\CC(C(C)C)C(C)C)C(=O)O1` (centres undefined), the Ki in experiment [1] was found to be 359 nM.

In experiment [1], `CCC/C=C1/CC(CO)(COC(=O)CC(C(C)C)C(C)C)OC1=O` (centres undefined) registered a Ki of 24 nM.

With `CCCC(=O)OCC1(CO)C/C(=C/C=C(C(C)C)C(C)C)C(=O)O1` (centres undefined), in experiment [1], the inhibition constant (Ki) came out at 68 nM. This Ki lies about 2.8-fold higher than the previous one.

Regarding `CCCCCCCC(=O)OC[C@]1(CO)C/C(=C\CC(C(C)C)C(C)C)C(=O)O1`, in experiment [1], the affinity corresponds to a Ki of 5.9 nM.

In experiment [2], `CCCCCCCCC/C=C1/CC(CO)(COC(=O)CC(C(C)C)C(C)C)OC1=O` (centres undefined) returned an ED50 of 430 nM. For the same molecule, the GI50 is 140 nM in the experiment on K562, 71 nM with COLO 205, 4700 nM in experiment [3] and 58 nM in the experiment filed under Homo sapiens. In experiment [1], this molecule registered a Ki of 13 nM. Besides, the EC50 in the experiment with C3H 10T1/2 came to 370 nM.

The molecule `CCCCCC(=O)OCC1(CO)C/C(=C/C=C(C(C)C)C(C)C)C(=O)O1` (centres undefined) registered a Ki in experiment [1] of 12 nM.

In turn, `CCCCCC(=O)OCC1(CO)C/C(=C\C=C(C(C)C)C(C)C)C(=O)O1` (centres undefined) returned an inhibitory constant (Ki) in experiment [1] of 8.4 nM. The Ki values of the last two molecules are within 1.5-fold of each other.

`CCCC(=O)OCC1(CO)C/C(=C/CC(C(C)C)C(C)C)C(=O)O1` (centres undefined): the ED50 in experiment [2] was 1950 nM. This molecule also registered a Ki in experiment [1] of 19 nM. In the experiment on C3H 10T1/2, the EC50 was determined as 820 nM.

For `CC(C)C(C/C=C1\CC(CO)(COC(=O)CC(C(C)C)C(C)C)OC1=O)C(C)C` (centres undefined), the ED50 in experiment [2] was found to be 680 nM. In addition, the GI50 in the experiment with K562 turned out to be 1500 nM; with COLO 205, 1600 nM; in the experiment filed under Homo sapiens it was 12000 nM. Besides, the EC50 in the experiment on C3H 10T1/2 was found to be 140 nM.

Turning to `CC(=O)OCC1(CO)C/C(=C\C=C(C(C)C)C(C)C)C(=O)O1` (centres undefined), in experiment [1], the affinity, expressed as Ki, was 409 nM.

The molecule `CCCC(=O)OCC1(CO)C/C(=C\C=C(C(C)C)C(C)C)C(=O)O1` (centres undefined) came in with a Ki in experiment [1] of 51 nM.

Turning to `CC(=O)OCC1(CO)C/C(=C/CC(C(C)C)C(C)C)C(=O)O1` (centres undefined), affinity in experiment [1] was put at a Ki of 123 nM.

In turn, `CCCC(=O)OCC1(CO)C/C(=C\CC(C(C)C)C(C)C)C(=O)O1` (centres undefined) had a Ki in experiment [1] of 54 nM. This Ki is about 2.3-fold lower than that of the molecule before.

In turn, `C/C=C1\CC(CO)(COC(=O)CC(C(C)C)C(C)C)OC1=O` (centres undefined) had a Ki in experiment [1] of 138 nM.

With `CCCCCCCC(=O)OC[C@]1(CO)C/C(=C/CC(C(C)C)C(C)C)C(=O)O1`, in experiment [1], the Ki is 3.5 nM.

`CCCCCCCC/C=C\CCCCCCC/C=C1/C[C@](/C=C/C(=O)OC)(CO)OC1=O` registered an ED50 in experiment [2] of 1070 nM. The same molecule gave a Ki in experiment [1] of 11 nM. For the same molecule, the EC50 in the experiment with C3H 10T1/2 is 330 nM.

With `CCC/C=C1\CC(CO)(COC(=O)CC(C(C)C)C(C)C)OC1=O` (centres undefined), the Ki in experiment [1] came to 28 nM. This counts as double-digit nanomolar.

For the molecule `CC(=O)O[C@@]12C[C@@H](C)[C@@]3(O)[C@@H](C=C(CO)C[C@]4(O)C(=O)C(C)=C[C@@H]34)[C@@H]1C2(C)C` [PROSTRATIN], the figures for the 50% growth inhibitory concentration (GI50) (with COLO 205; in experiment [3]; in the experiment listed under Homo sapiens) were 1900 nM, 7000 nM and 790 nM, respectively.

`CCCCCC(=O)OCC1(CO)C/C(=C\CC(C(C)C)C(C)C)C(=O)O1` (centres undefined): the affinity in experiment [1], expressed as Ki, was 11 nM.

In the case of `CCCC(=O)O[C@@H]1[C@@H](C)[C@@]2(O)[C@@H](C=C(CO)C[C@]3(O)C(=O)C(C)=C[C@@H]23)[C@@H]2C(C)(C)[C@]12OC(=O)CCC`, the EC50 in the experiment on C3H 10T1/2 is 20 nM.

Regarding `CCCCCCCCC/C=C1\CC(CO)(COC(=O)CC(C(C)C)C(C)C)OC1=O` (centres undefined), the Ki in experiment [1] was 9.5 nM.

Take `CCCCCCOC(=O)/C=C/[C@]1(CO)C/C(=C/CC(C(C)C)C(C)C)C(=O)O1`: the ED50 in experiment [2] came out at 950 nM. The same molecule displayed a Ki in experiment [1] of 3.5 nM. The EC50 in the experiment on C3H 10T1/2 was 140 nM.

As for `CCCCCCOC(=O)/C=C/[C@]1(CO)C/C(=C\CC(C(C)C)C(C)C)C(=O)O1`, the affinity in experiment [1] corresponds to a Ki of 29.5 nM.

`CCCCCCCCCC(=O)OCC1(CO)C/C(=C\CC(C(C)C)C(C)C)C(=O)O1` (centres undefined) had a Ki in experiment [1] of 6.6 nM.

Regarding `CC(=O)OCC1(CO)C/C(=C/C=C(C(C)C)C(C)C)C(=O)O1` (centres undefined), affinity in experiment [1] was put at a Ki of 390 nM. This Ki is about 59-fold higher than that of the molecule before.

For the molecule `CC(C)C(C/C=C1/CC(CO)(COC(=O)CC(C(C)C)C(C)C)OC1=O)C(C)C` (centres undefined), the ED50 in experiment [2] was found to be 550 nM. Also, the GI50 in the experiment on K562 was determined as 21 nM; with COLO 205 it was 25 nM; in experiment [3], 3200 nM; in the experiment filed under Homo sapiens it was 26 nM. Also, the EC50 in the experiment with C3H 10T1/2 was found to be 170 nM.

Turning to `CCCCC/C=C1/CC(CO)(COC(=O)CC(C(C)C)C(C)C)OC1=O` (centres undefined), the ED50 in experiment [2] is 340 nM. Further, the inhibition constant (Ki) in experiment [1] came out at 7.3 nM. For the same molecule, in the experiment on C3H 10T1/2, the EC50 stood at 130 nM.

Consider `CCCCCC(=O)OCC1(CO)C/C(=C/CC(C(C)C)C(C)C)C(=O)O1` (centres undefined), for which, in experiment [2], the ED50 worked out at 2330 nM. In addition, in experiment [1], affinity was put at a Ki of 5.9 nM. Besides, the EC50 in the experiment with C3H 10T1/2 turned out to be 2220 nM.

As usually defined, the Ki is a measure of affinity in units of concentration, obtained from inhibition or displacement. The GI50 is the concentration that inhibits growth by half.
